Laboratory results: ChEMBL document CHEMBL4196108, “5-Aroylindoles Act as Selective Histone Deacetylase 6 Inhibitors Ameliorating Alzheimer's Disease Phenotypes” (J Med Chem, 2018)
Active and inactive are the calls of the source. The calls are words filed in the database; no cut-off is given here.

How the values were obtained:
[1] = target: T1, Protein deacetylase HDAC6 (Homo sapiens) (UniProt Q9UBN7); experiment: Inhibition of HDAC6 in human SH-SY5Y cells transfected with pCAX FLAG APP and pRK5-EGFP-Tau P301L plasmids assessed as inhibition of Tau P301L mutant phosphorylation at Ser404 residue at 1 uM after 24 hrs by Western blot analysis; assay type: cell-based
T1 sequence (whole entry): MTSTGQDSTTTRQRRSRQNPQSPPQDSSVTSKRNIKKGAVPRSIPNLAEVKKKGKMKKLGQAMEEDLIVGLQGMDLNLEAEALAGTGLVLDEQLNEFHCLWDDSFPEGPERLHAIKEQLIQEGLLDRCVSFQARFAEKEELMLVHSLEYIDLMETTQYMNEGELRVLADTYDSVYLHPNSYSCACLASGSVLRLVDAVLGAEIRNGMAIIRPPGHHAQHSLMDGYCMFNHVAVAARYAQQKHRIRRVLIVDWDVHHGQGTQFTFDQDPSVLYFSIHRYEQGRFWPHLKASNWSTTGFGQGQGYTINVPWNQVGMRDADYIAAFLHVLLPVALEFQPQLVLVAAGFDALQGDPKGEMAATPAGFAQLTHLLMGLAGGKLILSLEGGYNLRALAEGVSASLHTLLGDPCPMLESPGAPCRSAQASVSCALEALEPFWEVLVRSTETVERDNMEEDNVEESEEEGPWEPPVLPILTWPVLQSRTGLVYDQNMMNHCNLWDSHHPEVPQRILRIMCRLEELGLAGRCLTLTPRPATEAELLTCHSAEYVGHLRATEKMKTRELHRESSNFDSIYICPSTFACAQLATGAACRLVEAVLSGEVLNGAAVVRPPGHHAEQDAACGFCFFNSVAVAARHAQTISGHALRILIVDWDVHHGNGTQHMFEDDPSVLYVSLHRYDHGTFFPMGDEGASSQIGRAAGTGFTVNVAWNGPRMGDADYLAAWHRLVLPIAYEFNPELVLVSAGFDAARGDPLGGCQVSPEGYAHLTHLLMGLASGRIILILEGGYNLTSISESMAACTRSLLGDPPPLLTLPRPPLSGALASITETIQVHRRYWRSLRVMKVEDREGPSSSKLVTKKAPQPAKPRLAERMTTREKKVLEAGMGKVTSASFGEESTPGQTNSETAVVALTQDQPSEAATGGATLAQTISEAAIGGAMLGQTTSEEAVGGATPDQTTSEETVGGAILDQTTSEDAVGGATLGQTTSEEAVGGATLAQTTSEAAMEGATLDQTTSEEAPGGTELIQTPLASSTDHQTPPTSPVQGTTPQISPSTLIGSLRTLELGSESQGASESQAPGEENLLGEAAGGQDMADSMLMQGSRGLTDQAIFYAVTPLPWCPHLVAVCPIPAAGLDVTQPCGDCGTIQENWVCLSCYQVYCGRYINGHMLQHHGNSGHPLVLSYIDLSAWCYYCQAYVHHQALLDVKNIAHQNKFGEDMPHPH
Outline: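 SH-SY5Y or Neuro-2a cells cotransfected 24 h with pCAX APP695 and pRK5-EGFP-Tau P301L, then treated 24 h at 1 µM. 20 µg lysate protein immunoblotted for APP and phospho-tau Ser396/Ser404. Mean ± STD of three independent experiments; Student's t-test.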

[2] = target: T1, Protein deacetylase HDAC6 (Homo sapiens); experiment: Inhibition of HDAC6 in human SH-SY5Y cells transfected with pCAX FLAG APP and pRK5-EGFP-Tau P301L plasmids assessed as reduction in formed Tau P301L mutant aggregates level at 1 uM after 24 hrs by Western blot analysis; assay type: cell-based
Outline: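 Cotransfected SH-SY5Y cells (1 × 10^7) treated 24 h at 1 µM, lysed in sucrose/HEPES pH 7.2 buffer; 190,000 g supernatant = cytosol. Pellet treated with 5 µM nocodazole, re-spun; residual pellet extracted with sodium carbonate pH 11.5 and washed in 1% SDS to give aggregate fraction. Equal protein by SDS-PAGE immunoblot.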

[3] = target: T1, Protein deacetylase HDAC6 (Homo sapiens); experiment: (§1) Inhibition of HDAC6 in human SH-SY5Y cells transfected with pCAX FLAG APP and pRK5-EGFP-Tau P301L plasmids assessed as suppression of phosphorylated tau P301L mutant-induced apoptosis by measuring accumulation at sub-G1 phase at 0.1 uM after 24 hrs by propidium iodide staining-based flow cytometry (reference value: 22.01%); assay type: cell-based; design: scale not given: the % may be the effect or the level left
[4] = target: T1, Protein deacetylase HDAC6 (Homo sapiens); experiment: as §1, with “1” for “0.1”; assay type: cell-based; design: scale not given: the % may be the effect or the level left
[5] = target: T1, Protein deacetylase HDAC6 (Homo sapiens); experiment: Inhibition of HDAC6 in human SH-SY5Y cells transfected with pCAX FLAG APP and pRK5-EGFP-Tau P301L plasmids assessed as increase in polyubiquitinated protein level at 0.01 to 1 uM after 24 hrs by immunoblot analysis; assay type: cell-based
Outline: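 SH-SY5Y cells transfected 24 h with APP695/Tau P301L plasmids, then treated; whole lysates immunoblotted for polyubiquitin complexes.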

Rattus norvegicus = experiment: Reversal of scopolamine-induced spatial memory impairment in Wistar rat assessed as decrease in transfer latency time at 25 mg/kg, po administered once daily for 1 week followed by scopolamine challenge 90 mins prior to test by elevated plus maze test; assay type: functional, organism-based
Outline: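 Male Wistar rats, 7 weeks old, dosed orally at 25 mg/kg in 1% carboxymethyl cellulose/0.5% Tween 80 once daily. Scopolamine 1 mg/kg i.p. 90 min before test trial (controls excluded). Morris water maze (hidden platform escape latency), elevated plus maze (started at open-arm end, time to closed arm), then CA1 phospho-tau Ser396/Ser404 immunohistochemistry.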

Mus musculus [6] = experiment: In vivo inhibition of HDAC6 in 3xTg-AD transgenic mouse brain hippocampal CA1 region assessed as downregulation of scopolamine-mediated increase in Tau phosphorylation at Ser404 residue at 50 mg/kg, po administered daily for 3 months by immunohistochemical analysis; assay type: functional, organism-based
Outline: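 Female 3xTg-AD mice, standard diet to 6 months of age, then 50 mg/kg orally once daily for three months; memantine 30 mg/kg in water as comparator. Brains removed and hippocampal CA1 sections immunostained for acetyl-α-tubulin and phospho-tau Ser396 and Ser404. Mean ± STD; one-way ANOVA.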

Mus musculus [7] = experiment: In vivo inhibition of HDAC6 in 3xTg-AD transgenic mouse brain hippocampal CA1 region assessed as downregulation of […] expression of beta-amyloid at 50 mg/kg, po administered daily for 3 months by immunohistochemical analysis; assay type: functional, organism-based
[8] = Plasma concentration in Sprague-Dawley rat at 50 mg/kg, po after 1 hr by HPLC-MS/MS analysis; assay type: ADME, organism-based
Mus musculus [9] = experiment: In vivo inhibition of HDAC6 in 3xTg-AD transgenic mouse brain hippocampal CA1 region assessed as downregulation of scopolamine-mediated increase in Tau phosphorylation at Ser404 residue at 50 mg/kg, po administered daily for 3 months by Western blot analysis; assay type: functional, organism-based
Outline: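 Female 3xTg-AD mice, fed standard diet to 6 months of age, then dosed orally at 50 or 100 mg/kg once daily for three months. Brains removed; hippocampal tissue lysates immunoblotted for acetyl-α-tubulin and phospho-tau Ser396 and Ser404. Mean ± STD; one-way ANOVA.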

[10] = Toxicity in Balb/c mouse assessed as survival rate at 1000 mg/kg, ip qd administered for 6 days followed by 1 week recovery (reference value: 100%); assay type: organism-based; details: in vivo

In the case of COc1ccc(C(=O)c2ccc3c(ccn3Cc3ccc(C(=O)NO)cc3)c2)cc1, the inhibition [1] is reported as “Active”, the inhibition [2] is reported as “Active” and the Activity [3] is reported as 13.5%. The Activity [4] was 11.5%, the inhibition [5] was “Active” and the Activity (Rattus norvegicus) was “Active”. The inhibition (Mus musculus [6]) was “Active”, the inhibition (Mus musculus [7]) was “Active” and the concentration at 1 h [8] was 8.5 ng/mL. The inhibition (Mus musculus [9]) was “Active” and the survival [10] was 100%.
